Reference: ChEMBL document CHEMBL1128374, “Preparation and in vitro activities of ethers of [D-serine]8-cyclosporin” (J Med Chem, 1995)
In brackets after ≈: the same amount, converted by molar mass.

Experiments:
Type in all cases: functional
Mus musculus [1] = organism: Mus musculus; assay: In vitro efficacy on humoral immune response by Mishell-Dutton assay (MD).
Method in brief: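 Spleen lymphocytes from female OF1 mice (ca. 10 x 10^6) cultured 3 days with sheep erythrocytes (ca. 30 x 10^6) and test compound. Cells then plated on agar with fresh erythrocytes; plaques form by complement lysis. Read-out is the count of antibody-producing plaque-forming cells. Cyclosporin A run in parallel.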

Mus musculus [2] = organism: Mus musculus; assay: In vitro efficacy to suppress lymphocyte proliferation as measured by the incorporation of a labeled precursor ([3H]- thymidine) into DNA in Mixed Lymphocyte reaction (MLR).
Method in brief: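 Cells from spleens of female CBA mice aged 8–10 weeks (ca. 5 x 10^5). Compounds made up at 20 mg/mL in 9:1 (v/v) ethanol/Tween 80, then diluted in saline before adding to medium. Four concentrations per compound across 1.8–1000 ng/mL, in triplicate cultures. IC50 is the calculated concentration giving 50% inhibition of proliferation. Cyclosporin A run in parallel as control.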

Mus musculus [3] = organism: Mus musculus; assay: In vitro inhibition of interleukin-2 (IL-2) production induced by stimulating lymphocytes derived from mouse spleens with the […]; conditions: Spleen
Method in brief: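 Compounds added with concanavalin A to the primary culture; supernatants collected at 48 h. IL-2 content measured by growth of IL-2-dependent CTLL cells, read as tritiated thymidine incorporation after 48 h. IC50 determined, with cyclosporin A run in parallel.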

Structure (SMILES)	IC50 (Mus musculus [1]) [µg/mL]	IC50 (Mus musculus [2]) [µg/mL]	IC50 (Mus musculus [3]) [µg/mL]
C=C(CO)COC[C@H]1NC(=O)[C@H](C)NC(=O)[C@H](CC(C)C)N(C)C(=O)[C@H](C(C)C)NC(=O)[C@H](CC(C)C)N(C)C(=O)CN(C)C(=O)[C@H](CC)NC(=O)[C@H]([C@H](O)[C@H](C)C/C=C/C)N(C)C(=O)[C@H](C(C)C)N(C)C(=O)[C@H](CC(C)C)N(C)C(=O)[C@H](CC(C)C)N(C)C1=O	0.032 (≈ 0.0248 µM)	< 0.008	0.048 (≈ 0.0372 µM)
C=CCOC[C@H]1NC(=O)[C@H](C)NC(=O)[C@H](CC(C)C)N(C)C(=O)[C@H](C(C)C)NC(=O)[C@H](CC(C)C)N(C)C(=O)CN(C)C(=O)[C@H](CC)NC(=O)[C@H]([C@H](O)[C@H](C)C/C=C/C)N(C)C(=O)[C@H](C(C)C)N(C)C(=O)[C@H](CC(C)C)N(C)C(=O)[C@H](CC(C)C)N(C)C1=O	0.032 (≈ 0.0254 µM)	0.088 (≈ 0.0699 µM)	0.115 (≈ 0.0914 µM)
C/C=C/C[C@@H](C)[C@@H](O)[C@H]1C(=O)N[C@@H](CC)C(=O)N(C)CC(=O)N(C)[C@@H](CC(C)C)C(=O)N[C@@H](C(C)C)C(=O)N(C)[C@@H](CC(C)C)C(=O)N[C@@H](C)C(=O)N[C@H](COCCOC(C)=O)C(=O)N(C)[C@@H](CC(C)C)C(=O)N(C)[C@@H](CC(C)C)C(=O)N(C)[C@@H](C(C)C)C(=O)N1C	0.028 (≈ 0.0215 µM)	0.018 (≈ 0.0138 µM)	0.012 (≈ 0.0092 µM)
C=C(CCl)COC[C@H]1NC(=O)[C@H](C)NC(=O)[C@H](CC(C)C)N(C)C(=O)[C@H](C(C)C)NC(=O)[C@H](CC(C)C)N(C)C(=O)CN(C)C(=O)[C@H](CC)NC(=O)[C@H]([C@H](O)[C@H](C)C/C=C/C)N(C)C(=O)[C@H](C(C)C)N(C)C(=O)[C@H](CC(C)C)N(C)C(=O)[C@H](CC(C)C)N(C)C1=O	0.23 (≈ 0.176 µM)	0.27 (≈ 0.207 µM)	> 0.1
C/C=C/C[C@@H](C)[C@@H](O)[C@H]1C(=O)N[C@@H](CC)C(=O)N(C)CC(=O)N(C)[C@@H](CC(C)C)C(=O)N[C@@H](C(C)C)C(=O)N(C)[C@@H](CC(C)C)C(=O)N[C@@H](C)C(=O)N[C@H](COCCN)C(=O)N(C)[C@@H](CC(C)C)C(=O)N(C)[C@@H](CC(C)C)C(=O)N(C)[C@@H](C(C)C)C(=O)N1C	0.095 (≈ 0.0753 µM)	0.22 (≈ 0.174 µM)	0.38 (≈ 0.301 µM)
C#CCOC[C@H]1NC(=O)[C@H](C)NC(=O)[C@H](CC(C)C)N(C)C(=O)[C@H](C(C)C)NC(=O)[C@H](CC(C)C)N(C)C(=O)CN(C)C(=O)[C@H](CC)NC(=O)[C@H]([C@H](O)[C@H](C)C/C=C/C)N(C)C(=O)[C@H](C(C)C)N(C)C(=O)[C@H](CC(C)C)N(C)C(=O)[C@H](CC(C)C)N(C)C1=O	0.036 (≈ 0.0286 µM)	0.072 (≈ 0.0573 µM)	0.09 (≈ 0.0716 µM)
C/C=C/C[C@@H](C)[C@@H](O)[C@H]1C(=O)N[C@@H](CC)C(=O)N(C)CC(=O)N(C)[C@@H](CC(C)C)C(=O)N[C@@H](C(C)C)C(=O)N(C)[C@@H](CC(C)C)C(=O)N[C@@H](C)C(=O)N2CCOC[C@@H]2C(=O)N(C)[C@@H](CC(C)C)C(=O)N(C)[C@@H](CC(C)C)C(=O)N(C)[C@@H](C(C)C)C(=O)N1C	–	0.006 (≈ 0.00482 µM)	0.003 (≈ 0.00241 µM)
C/C=C/C[C@@H](C)[C@@H](O)[C@H]1C(=O)N[C@@H](CC)C(=O)N(C)CC(=O)N(C)[C@@H](CC(C)C)C(=O)N[C@@H](C(C)C)C(=O)N(C)[C@@H](CC(C)C)C(=O)N[C@@H](C)C(=O)N[C@H](COCCN=[N+]=[N-])C(=O)N(C)[C@@H](CC(C)C)C(=O)N(C)[C@@H](CC(C)C)C(=O)N(C)[C@@H](C(C)C)C(=O)N1C	0.087 (≈ 0.0676 µM)	0.11 (≈ 0.0854 µM)	–
C=C(COC[C@H]1NC(=O)[C@H](C)NC(=O)[C@H](CC(C)C)N(C)C(=O)[C@H](C(C)C)NC(=O)[C@H](CC(C)C)N(C)C(=O)CN(C)C(=O)[C@H](CC)NC(=O)[C@H]([C@H](O)[C@H](C)C/C=C/C)N(C)C(=O)[C@H](C(C)C)N(C)C(=O)[C@H](CC(C)C)N(C)C(=O)[C@H](CC(C)C)N(C)C1=O)CO[Si](C)(C)C(C)(C)C	> 1	0.45 (≈ 0.321 µM)	> 1
C=C1COC[C@@H]2C(=O)N(C)[C@@H](CC(C)C)C(=O)N(C)[C@@H](CC(C)C)C(=O)N(C)[C@@H](C(C)C)C(=O)N(C)[C@@H]([C@H](O)[C@H](C)C/C=C/C)C(=O)N[C@@H](CC)C(=O)N(C)CC(=O)N(C)[C@@H](CC(C)C)C(=O)N[C@@H](C(C)C)C(=O)N(C)[C@@H](CC(C)C)C(=O)N[C@@H](C)C(=O)N2C1	–	0.036 (≈ 0.0283 µM)	0.012 (≈ 0.00944 µM)
C/C=C/C[C@@H](C)[C@@H](O)[C@H]1C(=O)N[C@@H](CC)C(=O)N(C)CC(=O)N(C)[C@@H](CC(C)C)C(=O)N[C@@H](C(C)C)C(=O)N(C)[C@@H](CC(C)C)C(=O)N[C@@H](C)C(=O)N2CC(OCC)OC[C@@H]2C(=O)N(C)[C@@H](CC(C)C)C(=O)N(C)[C@@H](CC(C)C)C(=O)N(C)[C@@H](C(C)C)C(=O)N1C (mixture of isomers)	–	0.04	0.01
